Experimental data from different studies.
Protocols differ between the studies behind these lines.
Target: Cyclin-dependent kinase 17 (CDK17, Homo sapiens, UniProt Q00537)

C[C@H]1CCN(c2nccc(-c3cnn4ncccc34)n2)C1 — remaining binding (binding; 1 µM): 0%
CCN1CCN(Cc2ccc(C(=O)Nc3ccc(C)c(Oc4ccc5c(c4)CC(=O)N5)c3)cc2C(F)(F)F)CC1 — remaining binding (binding, competition with immobilised ligand; 1 µM): 100%
Cc1cnn2ncc(-c3ccnc(N(C)C)n3)c2c1 — remaining binding (binding; 1 µM): 100%
O=C(NCCCN1CCOCC1)c1ccc(Nc2ncc(Cl)c(-c3ccc(Cl)s3)n2)cc1 — remaining binding (binding, competition with immobilised ligand; 1 µM): 31%
CN(C)c1ncc(F)c(-c2cnn3ncccc23)n1 — remaining binding (binding; 1 µM): 97%
CC(=O)N1CCC(c2ccc(C(=O)NC(=N)N)cc2C(F)(F)F)CC1 — remaining binding (cell-free assay, competition with immobilised ligand; 1 µM): 100%
Cc1cnc(Nc2ccc(C(=O)N3CCC(N4CCCC4)CC3)cc2)nc1-c1cc2ccccc2s1 — remaining binding (binding, competition with immobilised ligand; 1 µM): 9.2%
C[C@@]1(Cc2ccc(C#N)cc2)C(=O)N(c2cc(Cl)cc(Cl)c2)c2ncc(C(=O)NC3(c4nc(C5CCC5)no4)CC3)n21 — remaining binding (cell-free assay, competition with immobilised ligand; 1 µM): 100%
CNC(=O)[C@@H]1CC[C@@H](n2c(-c3ccc4cnccc4c3)nc3ccc(C(=O)NCc4cccc(C(N)=O)c4)cc32)C1 — remaining binding (binding, competition with immobilised ligand; 1 µM): 93%
N[C@H]1CCN(c2nccc(-c3cnn4ncccc34)n2)C1 — remaining binding (binding; 1 µM): 100%
O=C(Nc1c[nH]nc1C(=O)NC1CCNCC1)c1cc(F)cc(F)c1 — remaining binding (binding, competition with immobilised ligand; 1 µM): 20%
O=C(c1ccc(Nc2ncc(Cl)c(-c3cc4ccccc4s3)n2)cc1)N1CCC(N2CCCC2)CC1 — remaining binding (binding, competition with immobilised ligand; 1 µM): 0%
O=c1nc(-c2ccccn2)sc2ccccc12 — remaining binding (binding, competition with immobilised ligand; 1 µM): 100%
COc1cnc(Nc2cccc(S(N)(=O)=O)c2)nc1N1CCN(c2ccccc2)CC1 — remaining binding (binding, competition with immobilised ligand; 1 µM): 100%
Cc1c(NC(=O)c2cc(C(N)=O)nc3cc(F)ccc23)c(C(F)(F)F)nn1Cc1ccc(C(C)(C)C)cc1 — remaining binding (cell-free assay, competition with immobilised ligand; 1 µM): 100%
CN(c1nccc(-c2cnn3ncccc23)n1)C1CC1 — remaining binding (binding; 1 µM): 100%
C[C@@H]1CN(c2cc(-c3n[nH]c4ccc(OC5(C)CC5)cc34)ncn2)C[C@H](C)O1 — remaining binding (cell-free assay, competition with immobilised ligand; 0.1 µM): 89%
COc1ccnn2ncc(-c3ccnc(N(C)C)n3)c12 — remaining binding (binding; 1 µM): 100%
CN(C)C(=O)Cn1cc(-c2nc(C3(c4ccc(-c5cnc(N)nc5)cc4)CC3)no2)cn1 — remaining binding (cell-free assay, competition with immobilised ligand; 1 µM): 100%
Nc1ncc2c(n1)-c1c([nH]c3ccc(C#CC4CC4)cc13)CCCC2 — remaining binding (binding, competition with immobilised ligand; 1 µM): 85%
